system: HL-60; experiment: Cell cycle arrest in human HL60 cells assessed as accumulation at G2 phase at 40 uM after 24 hrs by propidium iodide staining-based FACS flow cytometric analysis (reference value: 1%); type: functional
Summary of the method: (§1)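 HL-60 cells seeded at 0.44 × 10^6/mL and exposed to 10, 20, 30 or 40 μM for 24 h. Cells were pelleted at 400g, washed in ice-cold PBS and fixed overnight in ice-cold 70% ethanol at 4 °C. They were treated with RNase (0.2 mg/mL) for 1 h at 37 °C, then stained with PI (10 μg/mL) for 30 min in the dark. Flow cytometry collected 10 000 events (FL2-A vs FL2-W). Sub-G0, G1, S and G2 fractions were fitted by modelling software.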

Row | Compound | Activity [%]
1 | CC(=O)c1c(O)c(C)c(O)c(Cc2c(O)c(CC=C(C)C)c(O)c3c2O[C@H](c2ccccc2)CC3=O)c1O | 18

system: HL-60; experiment: Cell cycle arrest in human HL60 cells assessed as accumulation at S phase at 40 uM after 24 hrs by propidium iodide staining-based FACS flow cytometric analysis (reference value: 54%); type: functional; summary of the method: as §1

Row | Compound | Activity [%]
2 | CC(=O)c1c(O)c(C)c(O)c(Cc2c(O)c(CC=C(C)C)c(O)c3c2O[C@H](c2ccccc2)CC3=O)c1O | 22

system: HL-60; experiment: Cell cycle arrest in human HL60 cells assessed as accumulation at G1 phase at 40 uM after 24 hrs by propidium iodide staining-based FACS flow cytometric analysis (reference value: 45%); type: functional; summary of the method: as §1

Row | Compound | Activity [%]
3 | CC(=O)c1c(O)c(C)c(O)c(Cc2c(O)c(CC=C(C)C)c(O)c3c2O[C@H](c2ccccc2)CC3=O)c1O | 60

system: HL-60; experiment: Cell cycle arrest in human HL60 cells assessed as accumulation at G2 phase at 30 uM after 24 hrs by propidium iodide staining-based FACS flow cytometric analysis (reference value: 1%); type: functional; summary of the method: as §1

Row | Compound | Activity [%]
4 | CC(=O)c1c(O)c(C)c(O)c(Cc2c(O)c(CC=C(C)C)c(O)c3c2O[C@H](c2ccccc2)CC3=O)c1O | 7

system: HL-60; experiment: Cell cycle arrest in human HL60 cells assessed as accumulation at sub-G0 phase at 40 uM after 24 hrs by propidium iodide staining-based FACS flow cytometric analysis (reference value: 3%); type: functional; summary of the method: as §1

Row | Compound | Activity [%]
5 | CC(=O)c1c(O)c(C)c(O)c(Cc2c(O)c(CC=C(C)C)c(O)c3c2O[C@H](c2ccccc2)CC3=O)c1O | 55

system: HL-60; experiment: Cell cycle arrest in human HL60 cells assessed as accumulation at S phase at 30 uM after 24 hrs by propidium iodide staining-based FACS flow cytometric analysis (reference value: 54%); type: functional; summary of the method: as §1

Row | Compound | Activity [%]
6 | CC(=O)c1c(O)c(C)c(O)c(Cc2c(O)c(CC=C(C)C)c(O)c3c2O[C@H](c2ccccc2)CC3=O)c1O | 16

system: HL-60; experiment: Cell cycle arrest in human HL60 cells assessed as accumulation at G1 phase at 30 uM after 24 hrs by propidium iodide staining-based FACS flow cytometric analysis (reference value: 45%); type: functional; summary of the method: as §1

Row | Compound | Activity [%]
7 | CC(=O)c1c(O)c(C)c(O)c(Cc2c(O)c(CC=C(C)C)c(O)c3c2O[C@H](c2ccccc2)CC3=O)c1O | 77

system: HL-60; experiment: Cell cycle arrest in human HL60 cells assessed as accumulation at sub-G0 phase at 30 uM after 24 hrs by propidium iodide staining-based FACS flow cytometric analysis (reference value: 3%); type: functional; summary of the method: as §1

Row | Compound | Activity [%]
8 | CC(=O)c1c(O)c(C)c(O)c(Cc2c(O)c(CC=C(C)C)c(O)c3c2O[C@H](c2ccccc2)CC3=O)c1O | 29

system: HL-60; experiment: Cell cycle arrest in human HL60 cells assessed as accumulation at G2 phase at 20 uM after 24 hrs by propidium iodide staining-based FACS flow cytometric analysis (reference value: 1%); type: functional; summary of the method: as §1

Row | Compound | Activity [%]
9 | CC(=O)c1c(O)c(C)c(O)c(Cc2c(O)c(CC=C(C)C)c(O)c3c2O[C@H](c2ccccc2)CC3=O)c1O | 4

system: HL-60; experiment: Cell cycle arrest in human HL60 cells assessed as accumulation at S phase at 20 uM after 24 hrs by propidium iodide staining-based FACS flow cytometric analysis (reference value: 54%); type: functional; summary of the method: as §1

Row | Compound | Activity [%]
10 | CC(=O)c1c(O)c(C)c(O)c(Cc2c(O)c(CC=C(C)C)c(O)c3c2O[C@H](c2ccccc2)CC3=O)c1O | 18

system: HL-60; experiment: Cell cycle arrest in human HL60 cells assessed as accumulation at G1 phase at 20 uM after 24 hrs by propidium iodide staining-based FACS flow cytometric analysis (reference value: 45%); type: functional; summary of the method: as §1

Row | Compound | Activity [%]
11 | CC(=O)c1c(O)c(C)c(O)c(Cc2c(O)c(CC=C(C)C)c(O)c3c2O[C@H](c2ccccc2)CC3=O)c1O | 78

system: HL-60; experiment: Cell cycle arrest in human HL60 cells assessed as accumulation at sub-G0 phase at 20 uM after 24 hrs by propidium iodide staining-based FACS flow cytometric analysis (reference value: 3%); type: functional; summary of the method: as §1

Row | Compound | Activity [%]
12 | CC(=O)c1c(O)c(C)c(O)c(Cc2c(O)c(CC=C(C)C)c(O)c3c2O[C@H](c2ccccc2)CC3=O)c1O | 26

system: HL-60; experiment: Cell cycle arrest in human HL60 cells assessed as accumulation at G2 phase at 10 uM after 24 hrs by propidium iodide staining-based FACS flow cytometric analysis (reference value: 1%); type: functional; summary of the method: as §1

Row | Compound | Activity [%]
13 | CC(=O)c1c(O)c(C)c(O)c(Cc2c(O)c(CC=C(C)C)c(O)c3c2O[C@H](c2ccccc2)CC3=O)c1O | 5

system: HL-60; experiment: Cell cycle arrest in human HL60 cells assessed as accumulation at S phase at 10 uM after 24 hrs by propidium iodide staining-based FACS flow cytometric analysis (reference value: 54%); type: functional; summary of the method: as §1

Row | Compound | Activity [%]
14 | CC(=O)c1c(O)c(C)c(O)c(Cc2c(O)c(CC=C(C)C)c(O)c3c2O[C@H](c2ccccc2)CC3=O)c1O | 20

system: HL-60; experiment: Cell cycle arrest in human HL60 cells assessed as accumulation at G1 phase at 10 uM after 24 hrs by propidium iodide staining-based FACS flow cytometric analysis (reference value: 45%); type: functional; summary of the method: as §1

Row | Compound | Activity [%]
15 | CC(=O)c1c(O)c(C)c(O)c(Cc2c(O)c(CC=C(C)C)c(O)c3c2O[C@H](c2ccccc2)CC3=O)c1O | 75

From ChEMBL document CHEMBL2424563, “Semisynthesis of mallotus B from rottlerin: evaluation of cytotoxicity and apoptosis-inducing activity” (J Nat Prod, 2013)
